# Data from ChEMBL document CHEMBL4359864, “The synthesis and in vitro biological evaluation of novel fluorinated tetrahydrobenzo[j]phenanthridine-7,12-diones against Mycobacterium tuberculosis” (Eur J Med Chem, 2019).
# pIC50: −log10 of the molar value.
# Experiments:
# Enterococcus faecium = assay: Antibacterial activity against Enterococcus faecium ATCC 19434 incubated for 24 hrs by resazurin dye based fluorimetric assay; assay type: functional, organism-based; settings: ATCC 19434, 24 h
# Outline: (§1)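 Resazurin microtiter assay: compounds from 10 mM DMSO stock, twofold serial dilutions from 64 µM final in growth medium, in triplicate. Inoculum from frozen glycerol stocks. Exposure 24 h, or 7 days for Mtb H37Ra (7H9 + 0.5% glycerol + 10% OADC). Then 0.01% resazurin was added and plates were incubated at 37°C until pink. Fluorescence read at ex 550/em 590 nm; mean of triplicates.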
# [1] = Cytotoxicity against mouse J774A.1 cells assessed as reduction in cell viability incubated for 24 hrs by neutral red uptake assay; assay type: cell-based, J774.A1
# Outline: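 J774A.1 cells in DMEM + 10% iFCS, 37°C, 5% CO2, seeded at 40.000 cells/well and left overnight. Twofold dilutions from 128 µM final; 24 h exposure. Neutral red uptake for 3 h, dye extracted with 1:1 ethanol/acetic acid, OD read at 530 nm (reference 620 nm). CC50 = 50% reduction in uptake; mean of triplicates.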
# CYP450 [2] = molecular target: T1, CYP450 (Homo sapiens, UniProt P04798+P05177+P05181+P08684+P10632+P10635+P11509+P11712+P13584+P20813+P20815+P20853+P24462+P24903+P33260+P33261+P51589+P78329+P98187+Q02928+Q08477+Q16678+Q16696+Q5TCH4+Q6VVX0+Q7Z449+Q8TAV3+Q96SQ9+Q9HB55); assay: Microsomal stability in human liver microsomes assessed as CYP450-mediated metabolism by measuring compound remaining at 5 uM and measured for 30 mins in presence of NADPH by UPLC-MS/MS analysis (reference value: 100%); assay type: ADME; settings: read-out: Stability
# Outline: (§2)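 Compound at 5 µM with 0.5 mg/mL liver microsomes in PBS. Phase I was started with 1 mM NADPH; phase II used 2 mM UDPGA. Diclofenac served as reference. Samples taken at 0, 15, 30 and 60 min were quenched in ice-cold acetonitrile, centrifuged at 4°C and analysed by LC-MS. Mean of at least two replicates ± SD.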
# UGT [3] = molecular target: T2, UGT (Homo sapiens, UniProt O60656+O75310+O75795+P06133+P0DTE4+P0DTE5+P16662+P19224+P22309+P22310+P35503+P35504+P36537+P54855+Q6UWM9+Q9BY64+Q9HAW7+Q9HAW8+Q9HAW9); assay: Microsomal stability in human liver microsomes assessed as UGT-mediated metabolism by measuring compound remaining at 5 uM and measured for 30 mins in presence of UDPGA by UPLC-MS/MS analysis (reference value: 100%); assay type: ADME; settings: read-out: Stability; outline: as §2
# UGT [4] = molecular target: T2, UGT; assay: Microsomal stability in human liver microsomes assessed as UGT-mediated metabolism by measuring compound remaining at 5 uM and measured for 15 mins in presence of UDPGA by UPLC-MS/MS analysis (reference value: 100%); assay type: ADME; settings: read-out: Stability; outline: as §2
# UGT [5] = assay: Microsomal stability in mouse liver microsomes assessed as UGT-mediated metabolism by measuring compound remaining at 5 uM and measured for 60 mins in presence of UDPGA by UPLC-MS/MS analysis (reference value: 100%); assay type: ADME; settings: read-out: Stability; outline: as §2
# CYP450 [6] = assay: Microsomal stability in mouse liver microsomes assessed as CYP450-mediated metabolism by measuring compound remaining at 5 uM and measured for 30 mins in presence of NADPH by UPLC-MS/MS analysis (reference value: 100%); assay type: ADME; settings: read-out: Stability; outline: as §2
# [7] = tested on: Mycobacterium tuberculosis; assay: Antibacterial activity against Mycobacterium tuberculosis H37Ra ATCC 25177 incubated for 7 days by resazurin dye based fluorimetric assay; assay type: functional, organism-based; settings: H37Ra ATCC 25177, 168 h; outline: as §1
# UGT [8] = assay: Microsomal stability in mouse liver microsomes assessed as UGT-mediated metabolism by measuring compound remaining at 5 uM and measured for 30 mins in presence of UDPGA by UPLC-MS/MS analysis (reference value: 100%); assay type: ADME; settings: read-out: Stability; outline: as §2
# CYP450 [9] = assay: Microsomal stability in mouse liver microsomes assessed as CYP450-mediated metabolism by measuring compound remaining at 5 uM and measured for 15 mins in presence of NADPH by UPLC-MS/MS analysis (reference value: 100%); assay type: ADME; settings: read-out: Stability; outline: as §2
# Mycobacterium marinum = assay: Antimycobacterial activity against Mycobacterium marinum NCTC 2275 by resazurin dye based fluorimetric assay; assay type: functional, organism-based
# Outline: (§3)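 Resazurin microtiter method as for the bacterial panel. Mycobacteria grown in 7H9 with 10% OADC and 0.5% glycerol; for BCG, 0.05% Tween 80 replaced the glycerol. Cultures were sonicated and needle-passed to single cells. Incubation at 37°C, or 32°C for M. marinum. Fluorescence read at ex 550/em 590 nm; mean of triplicates.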
# CYP450 [10] = assay: Microsomal stability in mouse liver microsomes assessed as CYP450-mediated metabolism by measuring compound remaining at 5 uM and measured for 60 mins in presence of NADPH by UPLC-MS/MS analysis (reference value: 100%); assay type: ADME; settings: read-out: Stability; outline: as §2
# UGT [11] = molecular target: T2, UGT; assay: Microsomal stability in human liver microsomes assessed as UGT-mediated metabolism by measuring compound remaining at 5 uM and measured for 60 mins in presence of UDPGA by UPLC-MS/MS analysis (reference value: 100%); assay type: ADME; settings: read-out: Stability; outline: as §2
# [12] = Antimycobacterial activity against Mycobacterium avium subsp. avium ATCC 25291 by resazurin dye based fluorimetric assay; assay type: functional; outline: as §3
# Pseudomonas aeruginosa = assay: Antibacterial activity against Pseudomonas aeruginosa ATCC 9027 incubated for 24 hrs by resazurin dye based fluorimetric assay; assay type: functional, organism-based; settings: ATCC 9027, 24 h; outline: as §1
# Klebsiella pneumoniae = assay: Antibacterial activity against Klebsiella pneumoniae ATCC 13883 incubated for 24 hrs by resazurin dye based fluorimetric assay; assay type: functional, organism-based; settings: ATCC 13883, 24 h; outline: as §1
# UGT [13] = assay: Microsomal stability in mouse liver microsomes assessed as UGT-mediated metabolism by measuring compound remaining at 5 uM and measured for 15 mins in presence of UDPGA by UPLC-MS/MS analysis (reference value: 100%); assay type: ADME; settings: read-out: Stability; outline: as §2
# Streptococcus pneumoniae = assay: Antibacterial activity against Streptococcus pneumoniae ATCC BAA-334 incubated for 24 hrs by resazurin dye based fluorimetric assay; assay type: functional, organism-based; settings: ATCC BAA-334, 24 h; outline: as §1
# [14] = Selectivity index, ratio of […] for cytotoxicity against mouse J774A.1 cells; assay type: toxicity, cell-based; settings: read-out: Selectivity Index
# [15] = tested on: Mycobacterium tuberculosis; assay: Antimycobacterial activity against Mycobacterium tuberculosis H37Ra lux incubated for 7 days by luminometric assay; assay type: functional, organism-based; settings: 168 h
# Outline: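 Twofold serial dilutions in 7H9/OADC/glycerol, in triplicate, inoculated with a suspension of 10.000 RLU per mL. After 7 days, n-decanal (1% v/v in ethanol) was added and luminescence read. IC50 and MIC (90% growth reduction) were derived from the mean of triplicates.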
# CYP450 [16] = molecular target: T1, CYP450; assay: Microsomal stability in human liver microsomes assessed as CYP450-mediated metabolism by measuring compound remaining at 5 uM and measured for 60 mins in presence of NADPH by UPLC-MS/MS analysis (reference value: 100%); assay type: ADME; settings: read-out: Stability; outline: as §2
# Staphylococcus aureus = assay: Antibacterial activity against Staphylococcus aureus ATCC 6538 incubated for 24 hrs by resazurin dye based fluorimetric assay; assay type: functional, organism-based; settings: ATCC 6538, 24 h; outline: as §1
# Escherichia coli = assay: Antibacterial activity against Escherichia coli ATCC 8739 incubated for 24 hrs by resazurin dye based fluorimetric assay; assay type: functional, organism-based; settings: ATCC 8739, ATCC 8739, 24 h; outline: as §1
# CYP450 [17] = molecular target: T1, CYP450; assay: Microsomal stability in human liver microsomes assessed as CYP450-mediated metabolism by measuring compound remaining at 5 uM and measured for 15 mins in presence of NADPH by UPLC-MS/MS analysis (reference value: 100%); assay type: ADME; settings: read-out: Stability; outline: as §2
SMILES,pIC50 (Enterococcus faecium),CC50 at 24 h [1] [µM],"remaining at 0.5 h, 5 µM (CYP450 [2]) [%]","remaining at 0.5 h, 5 µM (UGT [3]) [%]","remaining at 0.25 h, 5 µM (UGT [4]) [%]","remaining at 1 h, 5 µM (UGT [5]) [%]","remaining at 0.5 h, 5 µM (CYP450 [6]) [%]",pIC50 [7],pIC50 (Mycobacterium marinum),"remaining at 1 h, 5 µM (UGT [11]) [%]",pIC50 [12],pIC50 (Pseudomonas aeruginosa),pIC50 (Klebsiella pneumoniae),pIC50 (Streptococcus pneumoniae),pIC50 [15],MIC90 [15] [µM],"remaining at 1 h, 5 µM (CYP450 [16]) [%]",pIC50 (Staphylococcus aureus),pIC50 (Escherichia coli),"remaining at 0.25 h, 5 µM (CYP450 [17]) [%]",other results
CN[C@H](CC(C)C)C(=O)N[C@H]1C(=O)N[C@@H](CC(N)=O)C(=O)N[C@H]2C(=O)N[C@H]3C(=O)N[C@H](C(=O)N[C@H](C(=O)O)c4cc(O)cc(O)c4-c4cc3ccc4O)[C@H](O)c3ccc(c(Cl)c3)Oc3cc2cc(c3O[C@@H]2O[C@H](CO)[C@@H](O)[C@H](O)[C@H]2O[C@H]2C[C@](C)(N)[C@H](O)[C@H](C)O2)Oc2ccc(cc2Cl)[C@H]1O [VANCOMYCIN],< 6.30,–,–,–,–,–,–,–,–,–,–,–,–,–,–,–,–,–,–,–,–
CC/C(=C(\c1ccccc1)c1ccc(OCCN(C)C)cc1)c1ccccc1 [TAMOXIFEN],–,11.1,–,–,–,–,–,–,–,–,–,–,–,–,–,–,–,–,–,–,–
O=C1C2=C(C(=O)c3c1cnc1cc(F)ccc31)C1CCC2C1 (configuration not stated),< 4.19,35.2,100,76,79,73,100,5.70 to 6.00,5.49,60,6.37,< 4.19,< 4.19,4.19 to 4.49,5.74,10.2,100,< 4.19,< 4.19,100,"remaining at 0.5 h, 5 µM (UGT [8]): 88%; remaining at 0.25 h, 5 µM (CYP450 [9]): 100%; remaining at 1 h, 5 µM (CYP450 [10]): 100%; remaining at 0.25 h, 5 µM (UGT [13]): 89%; selectivity ratio [14]: 3.44"
NNC(=O)c1ccncc1 [ISONIAZID],–,–,–,–,–,–,–,> 6.60,–,–,–,–,–,–,6.96,0.31,–,–,–,–,–
O=C(O)Cc1ccccc1Nc1c(Cl)cccc1Cl [DICLOFENAC],–,–,23,16,22,–,–,–,–,13,–,–,–,–,–,–,5,–,–,45,–
O=C(O)c1cn(C2CC2)c2cc(N3CCNCC3)c(F)cc2c1=O [CIPROFLOXACIN],–,–,–,–,–,–,–,–,–,–,–,–,> 6.60,–,–,–,–,–,–,–,–
COc1c(N2C[C@@H]3CCCN[C@@H]3C2)c(F)cc2c(=O)c(C(=O)O)cn(C3CC3)c12 [MOXIFLOXACIN],–,–,–,–,–,–,–,–,6.85,–,6.72,–,–,–,–,–,–,–,–,–,–
C[C@H]1c2cccc(O)c2C(=O)C2=C(O)[C@]3(O)C(=O)C(C(N)=O)=C(O)[C@@H](N(C)C)[C@@H]3[C@@H](O)[C@@H]21 [DOXYCYCLINE],–,–,–,–,–,–,–,–,–,–,–,–,–,< 6.60,–,–,–,> 6.60,–,–,–
O=C1C2=C(C(=O)c3c1cnc1ccc(F)cc31)C1CCC2C1 (configuration not stated),< 4.19,> 128,100,79,92,72,100,5.10 to 5.40,5.30,64,6.62,< 4.19,< 4.19,4.19 to 4.49,5.16,57.3,100,< 4.19,< 4.19,100,"remaining at 0.5 h, 5 µM (UGT [8]): 92%; remaining at 0.25 h, 5 µM (CYP450 [9]): 100%; remaining at 1 h, 5 µM (CYP450 [10]): 100%; remaining at 0.25 h, 5 µM (UGT [13]): 96%"
CCn1cc(C(=O)O)c(=O)c2cc(F)c(N3CCNCC3)cc21 [NORFLOXACIN],–,–,–,–,–,–,–,–,–,–,–,< 6.30,–,–,–,–,–,–,< 6.60,–,–
O=C1C2=C(C(=O)c3c1cnc1cc(C(F)(F)F)ccc31)C1CCC2C1 (configuration not stated),< 4.19,122,100,63,71,51,100,5.40 to 5.70,5.05,63,5.49,< 4.19,< 4.19,4.19 to 4.49,5.52,7.95,100,< 4.19,< 4.19,100,"remaining at 0.5 h, 5 µM (UGT [8]): 70%; remaining at 0.25 h, 5 µM (CYP450 [9]): 100%; remaining at 1 h, 5 µM (CYP450 [10]): 100%; remaining at 0.25 h, 5 µM (UGT [13]): 62%; selectivity ratio [14]: 15.4"
O=C1C2=C(C(=O)c3c1cnc1ccc(C(F)(F)F)cc31)C1CCC2C1 (configuration not stated),< 4.19,108,100,74,100,78,100,5.40 to 5.70,4.34,69,5.07,< 4.19,< 4.19,< 4.19,5.60,9.23,100,< 4.19,< 4.19,100,"remaining at 0.5 h, 5 µM (UGT [8]): 81%; remaining at 0.25 h, 5 µM (CYP450 [9]): 100%; remaining at 1 h, 5 µM (CYP450 [10]): 100%; remaining at 0.25 h, 5 µM (UGT [13]): 87%; selectivity ratio [14]: 11.8"
